≈ marks a conversion by molar mass, not a printed value. Calls of active or inactive are those of the source. No cut-off for these calls is given here.
Key:
Staphylococcus aureus [1] = assay: Antibiotic activity against Staphylococcus aureus assessed as growth inhibition after 2 days by optical microscopy; format: functional; settings: 48 h
Escherichia coli = assay: Antibiotic activity against Escherichia coli DH5alpha assessed as growth inhibition after 2 days by optical microscopy; format: functional; settings: DH5[alpha], 48 h
[2] = (§1) Cytotoxicity against human MRC5 cells assessed as reduction in cell viability after 24 hrs by MTT assay; format: cell-based; settings: MRC5 cells, read-out: TD50
Procedure, shortened: (§2)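 Vero or MRC-5 cells kept in DMEM with 10% heat-inactivated calf serum, 37 °C, 5% CO₂; compound-treated cells given MTT for 3 h at 37 °C, then DMSO 10 min, absorbance at 570 nm; cytotoxicity % = 100 − (sample OD/untreated OD) × 100; TD50/TD90 = dose cutting viability 50% or 90%.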

MRC5 = assay: as §1; format: cell-based; settings: mrc5, 24 h; procedure, shortened: as §2
[3] = (§3) Cytotoxicity against african green monkey Vero cells assessed as reduction in cell viability after 24 hrs by MTT assay; format: cell-based; settings: chlorocebus sabaeus, Vero cells; read-out: TD50; procedure, shortened: as §2
Vero = assay: as §3; format: cell-based; settings: chlorocebus sabaeus, vero, 24 h; procedure, shortened: as §2
Staphylococcus aureus [4] = assay: Antibiotic activity against Staphylococcus aureus assessed as growth inhibition after compound washout by optical microscopy; format: functional
[5] = Therapeutic index, ratio of TD90 for human MRC5 cells to MBC for Staphylococcus aureus; format: cell-based; settings: read-out: TI
Procedure, shortened: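 Therapeutic index calculated as MRC-5 TD90 (MTT assay) divided by MBC measured after washout regrowth test.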

Staphylococcus aureus [6] = assay: Antibiotic activity against Staphylococcus aureus assessed as ballooning of cocci at 1 to 4 times MIC concentration by phase-contrast microscopy; format: functional, organism-based

Compound	MIC (Staphylococcus aureus [1])	MIC (Escherichia coli)	CC50 at 24 h [2]	TD90 (MRC5)	CC50 at 24 h [3]	TD90 (Vero)	MBC (Staphylococcus aureus [4])	selectivity ratio [5]	Activity (Staphylococcus aureus [6])
NC(=O)c1c(F)ccc(OC[C@H]2COc3ccc(Cl)cc3O2)c1F	1 µg/mL (≈ 2.81 µM)	> 100 µg/mL	400 µg/mL (≈ 1120 µM)	> 800 µg/mL	> 200 µg/mL	> 200 µg/mL	2.5 µg/mL (≈ 7.03 µM)	> 320	
NC(=O)c1c(F)ccc(OCC2COc3ccccc3O2)c1F (racemic)	5 µg/mL (≈ 15.6 µM)	> 100 µg/mL					80 µg/mL (≈ 249 µM)		
NC(=O)c1c(F)ccc(OC[C@@H]2COc3ccc(Cl)cc3O2)c1F	0.25 µg/mL (≈ 0.703 µM)	> 100 µg/mL	600 µg/mL (≈ 1690 µM)	> 800 µg/mL	> 200 µg/mL	> 200 µg/mL	0.5 µg/mL (≈ 1.41 µM)	> 1600	
NC(=O)c1c(F)ccc(OCC2COc3cc(Cl)ccc3O2)c1F (racemic)	1 µg/mL (≈ 2.81 µM)	> 100 µg/mL	650 µg/mL (≈ 1830 µM)	800 µg/mL	550 µg/mL (≈ 1550 µM)	800 µg/mL	2.5 µg/mL (≈ 7.03 µM)	320	
NC(=O)c1c(F)ccc(OCC2COc3ccc(Cl)cc3O2)c1F (racemic)	0.5 µg/mL (≈ 1.41 µM)	> 100 µg/mL	500 µg/mL (≈ 1410 µM)	> 800 µg/mL	450 µg/mL (≈ 1270 µM)	> 800 µg/mL	0.5 µg/mL (≈ 1.41 µM)	> 1600	Active
NCCNC(=O)c1c(F)ccc(OCC2COc3ccccc3O2)c1F (stereo not given)	20 µg/mL (≈ 54.9 µM)	> 100 µg/mL					40 µg/mL (≈ 110 µM)		
NC(=O)c1c(F)ccc(OCCCCOCC(O)CO)c1F (stereo not given)	> 100 µg/mL	> 100 µg/mL							

Now from value to compound, other results behind:

MIC (Staphylococcus aureus [1])	MIC (Escherichia coli)	Compound	CC50 at 24 h [2]	TD90 (MRC5)	CC50 at 24 h [3]	TD90 (Vero)	MBC (Staphylococcus aureus [4])	selectivity ratio [5]	Activity (Staphylococcus aureus [6])
> 100 µg/mL	> 100 µg/mL	CCCCCCCCCOc1ccc(F)c(C#N)c1F							
10 µg/mL (≈ 29.2 µM)	20 µg/mL (≈ 58.4 µM)	CCCCCCCCCOc1ccc(F)c(C(=O)NCCN)c1F	35 µg/mL (≈ 102 µM)	80 µg/mL	60 µg/mL (≈ 175 µM)	120 µg/mL			
> 100 µg/mL	> 100 µg/mL	CCCCCCCCCOc1ccc(F)c(C2=NCCO2)c1F							
> 100 µg/mL	> 100 µg/mL	NCC(O)COCCCCOc1ccc(F)c(C(N)=O)c1F (racemic)							
0.1 µg/mL (≈ 0.334 µM)	> 100 µg/mL	CCCCCCCCCOc1ccc(F)c(C(N)=O)c1F	100 µg/mL (≈ 334 µM)	> 200 µg/mL	90 µg/mL (≈ 301 µM)	> 200 µg/mL	0.25 µg/mL (≈ 0.835 µM)	> 800	
> 100 µg/mL	> 100 µg/mL	CCCCCCCCCOc1ccc(F)c(C(=O)NCCO)c1F							
> 100 µg/mL	> 100 µg/mL	CCCCCCCCCOc1ccc(F)c(C(=O)NCCNC(=O)c2c(F)ccc(OCCCCCCCCC)c2F)c1F							

From ChEMBL document CHEMBL3352283, “Benzodioxane-benzamides as new bacterial cell division inhibitors” (Eur J Med Chem, 2015)
